Results published in ChEMBL document CHEMBL4364238, “Discovery of BNC375, a Potent, Selective, and Orally Available Type I Positive Allosteric Modulator of α7 nAChRs” (ACS Med Chem Lett, 2019).
≈ marks a conversion by molar mass, not a printed value. One block for each compound: values may come before it. Calls of active or inactive are those of the source. The calls are words filed in the database; no cut-off is given here.

What was measured:
[1] = biological target: Neuronal acetylcholine receptor subunit alpha-7 (Rattus norvegicus) (UniProt Q05941); assay: Positive allosteric modulator activity at rat alpha7 nAChR expressed in GH4C1 cells assessed as potentiation of acetylcholine response at 3 uM at -70 mV holding potential preincubated for 30 secs followed by co-application with acetylcholine by automated patch clamp assay; format: cell-based
Chain of Neuronal acetylcholine receptor subunit alpha-7 (Rattus norvegicus) (Q05941 whole entry): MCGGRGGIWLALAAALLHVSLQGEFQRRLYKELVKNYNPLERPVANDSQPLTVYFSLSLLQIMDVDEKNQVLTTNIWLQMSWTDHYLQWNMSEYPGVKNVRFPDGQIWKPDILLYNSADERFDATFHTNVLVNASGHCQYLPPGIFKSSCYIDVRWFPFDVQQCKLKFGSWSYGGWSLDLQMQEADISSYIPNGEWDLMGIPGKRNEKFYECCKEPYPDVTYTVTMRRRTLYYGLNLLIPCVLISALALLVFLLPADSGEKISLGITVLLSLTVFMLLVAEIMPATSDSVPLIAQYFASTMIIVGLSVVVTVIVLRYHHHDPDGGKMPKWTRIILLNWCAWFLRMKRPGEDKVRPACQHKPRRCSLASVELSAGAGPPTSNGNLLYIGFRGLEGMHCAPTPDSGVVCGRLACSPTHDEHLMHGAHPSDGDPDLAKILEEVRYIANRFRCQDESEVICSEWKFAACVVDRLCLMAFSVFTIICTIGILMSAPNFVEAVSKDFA
How it was run: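 Automated planar patch clamp on stable GH4C1 (rat) cell lines expressing rat α7 nAChR; test compound at 3 μM with an EC₂₀ acetylcholine challenge; percent change in peak current versus acetylcholine alone taken as P₃.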

Mus musculus [2] = assay: Reversal of scopolamine-induced memory impairment in mouse assessed as spontaneous alteration at 3 to 30 mg/kg, po administered with compond and scopolamine at 60 mins and 30 mins respectively prior to test by T-maze test; format: functional, organism-based
How it was run: (§1)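 Mouse T-maze continuous alternation task; reversal of scopolamine-induced loss of spontaneous alternation after ip or oral doses of 3 and 30 mg/kg; significant doses reported.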

Mus musculus [3] = assay: Reversal of scopolamine-induced memory impairment in mouse assessed as percentage of increase in spontaneous alteration at 10 mg/kg, po administered with compond and scopolamine at 60 mins snd 30 mins respectively prior to test by T-maze test; format: functional; conditions: read-out: INH
How it was run: (§2)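 Mouse T-maze continuous alternation task with scopolamine-induced impairment of spontaneous alternation; compound given orally in saline-based vehicle with 25% Cremophor ELP over 0.003–10.0 mg/kg; group means compared by one-way ANOVA then Fisher's PLSD, p < 0.05 significant.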

Mus musculus [4] = assay: Reversal of scopolamine-induced memory impairment in mouse assessed as increase in spontaneous alteration at 3 mg/kg, po administered with compond and scopolamine at 60 mins and 30 mins respectively prior to test by T-maze test; format: functional; conditions: read-out: INH; how it was run: as §2
Mus musculus [5] = assay: Reversal of scopolamine-induced memory impairment in mouse assessed as increase in spontaneous alteration at 1 mg/kg, po administered with compond and scopolamine at 60 mins and 30 mins respectively prior to test by T-maze test; format: functional; conditions: read-out: INH; how it was run: as §2
[6] = Stability in human liver microsomes assessed as hepatic extraction ratio at 1 uM measured for 45 mins by LC-MS/MS analysis; format: ADME, Microsome; conditions: read-out: ERH
Mus musculus [7] = assay: Reversal of scopolamine-induced memory impairment in mouse assessed as increase in spontaneous alteration at 0.003 mg/kg, po administered with compond and scopolamine at 60 mins and 30 mins respectively prior to test by T-maze test; format: functional; how it was run: as §2
[8] = Oral bioavailability in Sprague-Dawley rat; format: ADME, organism-based; conditions: in vivo
Mus musculus [9] = assay: Reversal of scopolamine-induced memory impairment in mouse assessed as increase in spontaneous alteration at 0.3 mg/kg, po administered with compond and scopolamine at 60 mins and 30 mins respectively prior to test by T-maze test; format: functional; how it was run: as §2
[10] = biological target: Neuronal acetylcholine receptor subunit alpha-7 (Rattus norvegicus) (UniProt Q05941); assay: (§3) Positive allosteric modulatory activity at rat alpha7 nAChR expressed in GH4C1 cells assessed as AUC of potentiation of peak current at -70 mV holding potential preincubated for 30 secs followed by co-application with acetylcholine by manual patch clamp assay relative to peak current potentiation; format: cell-based
How it was run: (§4)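 Conventional manual patch-clamp with a fast-application system on stable GH4C1 cells expressing rat α7 nAChR; currents evoked by acetylcholine with and without test compound; peak-current change relative to acetylcholine alone gives potentiation (P₃ at 3 μM; concentration–response for EC₅₀ and Pmax).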

[11] = Dose normalized AUC (0 to infinity) in Sprague-Dawley rat at 4 mg/kg administered as single IV bolus dose; format: ADME, organism-based; conditions: in vivo
How it was run: (§5)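 Single IV bolus of 4.0 mg/kg in male Sprague–Dawley rats; dosing solution 1.1 mg/mL in saline-based vehicle with 0.1 M hydroxypropyl-β-cyclodextrin and 10% (v/v) DMSO; plasma pharmacokinetic parameters derived.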

Mus musculus [12] = assay: Reversal of scopolamine-induced memory impairment in mouse assessed as increase in spontaneous alteration at 0.03 mg/kg, po administered with compond and scopolamine at 60 mins and 30 mins respectively prior to test by T-maze test; format: functional; how it was run: as §2
[13] = Plasma clearance in Sprague-Dawley rat at 4 mg/kg administered as single IV bolus dose; format: ADME, organism-based; how it was run: as §5
[14] = biological target: Neuronal acetylcholine receptor subunit alpha-7 (Rattus norvegicus) (UniProt Q05941); assay: as §3, with “of acetylcholine response at 3 uM” for “of peak current”, “by automated” for “by manual”, “to potentiation of” for “to peak”, “current response” for “current potentiation”; format: cell-based
[15] = Half life in Sprague-Dawley rat plasma at 4 mg/kg administered as single IV bolus dose; format: ADME, organism-based; how it was run: as §5
[16] = biological target: Neuronal acetylcholine receptor subunit alpha-7 (Rattus norvegicus) (UniProt Q05941); assay: Positive allosteric modulatory activity at rat alpha7 nAChR expressed in GH4C1 cells assessed as potentiation of peak current at -70 mV holding potential preincubated for 30 secs followed by co-application with acetylcholine by manual patch clamp assay relative to acetylcholine-induced peak current; format: cell-based; how it was run: as §4
[17] = Stability in mouse liver microsomes assessed as hepatic extraction ratio at 1 uM measured for 45 mins by LC-MS/MS analysis; format: ADME, Microsome; conditions: read-out: ERH
[18] = Volume of distribution at steady state in Sprague-Dawley rat at 4 mg/kg administered as single IV bolus dose; format: ADME, organism-based; conditions: in vivo, read-out: Vdss; how it was run: as §5
[19] = biological target: Neuronal acetylcholine receptor subunit alpha-7 (Rattus norvegicus, UniProt Q05941); assay: Positive allosteric modulatory activity at rat alpha7 nAChR expressed in GH4C1 cells assessed as potentiation of acetylcholine response at -70 mV holding potential preincubated for 30 secs followed by co-application with acetylcholine by manual patch clamp assay; format: cell-based; how it was run: as §4
Chain of Neuronal acetylcholine receptor subunit alpha-7 (Q05941 whole entry): as above

[20] = Apparent permeability in human Caco2 cells; format: ADME, cell-based; conditions: Caco-2
[21] = biological target: Neuronal acetylcholine receptor subunit alpha-7 (Rattus norvegicus) (UniProt Q05941); assay: as §3, with “of acetylcholine response at 3 uM” for “of peak current”, “to potentiation of” for “to peak”, “current response” for “current potentiation”; format: cell-based; how it was run: as §4
[22] = Lipophilicity, log D of the compound at pH 7.4; format: physicochemical; conditions: buffer
Mus musculus [23] = assay: Reversal of scopolamine-induced memory impairment in mouse assessed as increase in spontaneous alteration at 3 to 30 mg/kg, ip administered with compond and scopolamine at 60 mins snd 30 mins respectively prior to test by T-maze test; format: functional, organism-based; how it was run: as §1
[24] = biological target: Neuronal acetylcholine receptor subunit alpha-7 (Rattus norvegicus) (UniProt Q05941); assay: Positive allosteric modulatory activity at rat alpha7 nAChR expressed in GH4C1 cells assessed as potentiation of acetylcholine response at 3 uM at -70 mV holding potential preincubated for 30 secs followed by co-application with acetylcholine by manual patch clamp assay; format: cell-based; how it was run: as §4
[25] = Solubility of the compound at pH 6.5; format: physicochemical; conditions: buffer

Compound: COc1ccc(Cl)cc1NC(=O)c1cccc(-c2ccc(S(N)(=O)=O)cc2)c1
inhibition (Mus musculus [2]): inactive
Activity [1]: 410%

Compound: CC1(C)C(CNc2cccc(N3CCOCC3)c2)C1c1ccc(S(N)(=O)=O)cc1 (racemic)
Activity [1]: 460%

Compound: CC1(C)C(CNC2CCCCC2)C1c1ccc(S(N)(=O)=O)cc1 (racemic)
Activity [1]: < 100%

Compound: Cc1ccc(Cl)cc1NCC1C(c2ccc(S(N)(=O)=O)cc2)C1(C)C (racemic)
Activity [1]: 12300%

Compound: COc1ccc(Cl)cc1NC[C@H]1[C@H](c2ccc(S(N)(=O)=O)cc2)C1(C)C
hepatic extraction ratio at 0.75 h, 1 µM [6]: 0.59
inhibition in vivo at 0.003 mg/kg (Mus musculus [7]): -3%
bioavailability [8]: 77%
inhibition in vivo at 0.3 mg/kg (Mus musculus [9]): 65%
Ratio [10]: 25
percent reversal of scopolamine-induced memory impairment at 3 mg/kg (Mus musculus [4]): 90%
AUC/dose [11]: 1 µM·h/mg
inhibition in vivo at 0.03 mg/kg (Mus musculus [12]): 11%
Activity [1]: 11800%
clearance [13]: 43 mL/min/kg
Ratio [14]: 57
half-life [15]: 3.9 h
Emax [16]: 1630%
hepatic extraction ratio at 0.75 h, 1 µM [17]: 0.71
Vd [18]: 5.1 L/kg
EC50 [19]: 63 nM
Papp [20]: 14 ×10⁻⁶ cm/s

Compound: COc1ccc(Cl)cc1NC(=O)C1C(c2ccc(S(N)(=O)=O)cc2)C1(C)C (racemic)
Ratio [21]: 5.6
logD [22]: 3.7
inhibition (Mus musculus [23]): Active
Activity [1]: 660%
Activity [24]: 420%
solubility [25]: 3.1 to 6.3 µg/mL (≈ 7.58 to 15.4 µM)

Compound: COc1ccc(S(N)(=O)=O)cc1NCC1C(c2ccc(S(N)(=O)=O)cc2)C1(C)C (racemic)
Activity [1]: < 100%

Compound: COc1ncccc1NCC1C(c2ccc(S(N)(=O)=O)cc2)C1(C)C (racemic)
Activity [1]: 2420%

More lines, main results first:

Activity [1]: 3360%
Compound: CC1(C)C(CNc2ccc(F)cc2OC(F)F)C1c1ccc(S(N)(=O)=O)cc1 (racemic)

Activity [1]: 410%
Compound: CC1(C)[C@H](CNc2ccc(F)cc2C(F)(F)F)[C@H]1c1ccc(S(N)(=O)=O)cc1
percent increase in spontaneous alternation at 10 mg/kg (Mus musculus [3]): -9%
percent reversal of scopolamine-induced memory impairment at 3 mg/kg (Mus musculus [4]): 38%
percent reversal of scopolamine-induced memory impairment (increase in spontaneous alternation) at 1 mg/kg (Mus musculus [5]): -18%

Activity [1]: 17600%
Compound: Cc1cc(F)ccc1NC[C@H]1[C@H](c2ccc(S(N)(=O)=O)cc2)C1(C)C

Activity [1]: 17400%
Compound: Cc1ccc(F)cc1NC[C@H]1[C@H](c2ccc(S(N)(=O)=O)cc2)C1(C)C

Activity [1]: 460%
Compound: Cc1ccc(F)cc1NC[C@@H]1[C@@H](c2ccc(S(N)(=O)=O)cc2)C1(C)C
percent increase in spontaneous alternation at 10 mg/kg (Mus musculus [3]): 10%
percent reversal of scopolamine-induced memory impairment at 3 mg/kg (Mus musculus [4]): 0%
percent reversal of scopolamine-induced memory impairment (increase in spontaneous alternation) at 1 mg/kg (Mus musculus [5]): -9%

Activity [1]: 8170%
Compound: CC1(C)[C@@H](CNc2ccc(F)cc2OC(F)F)[C@@H]1c1ccc(S(N)(=O)=O)cc1
percent increase in spontaneous alternation at 10 mg/kg (Mus musculus [3]): 51%
percent reversal of scopolamine-induced memory impairment at 3 mg/kg (Mus musculus [4]): 16%
percent reversal of scopolamine-induced memory impairment (increase in spontaneous alternation) at 1 mg/kg (Mus musculus [5]): 46%

Activity [1]: 8660%
Compound: Cc1cc(F)ccc1NCC1C(c2ccc(S(N)(=O)=O)cc2)C1(C)C (racemic)

Activity [1]: 170%
Compound: CC1(C)[C@H](CNc2ccc(F)cc2OC(F)F)[C@H]1c1ccc(S(N)(=O)=O)cc1
percent increase in spontaneous alternation at 10 mg/kg (Mus musculus [3]): 41%
percent reversal of scopolamine-induced memory impairment at 3 mg/kg (Mus musculus [4]): 8%
percent reversal of scopolamine-induced memory impairment (increase in spontaneous alternation) at 1 mg/kg (Mus musculus [5]): 28%

Activity [1]: 2440%
Compound: CC1(C)C(CNc2cc(F)ccc2OC(F)(F)F)C1c1ccc(S(N)(=O)=O)cc1 (racemic)
